Results as given in ChEMBL document CHEMBL4765234 (J Med Chem, 2016).
Converted amounts (≈) assume the structure as drawn. The source made the active and inactive calls. The rule behind the calls is not given here.

Experiments:
[1] = Metabolic stability in human liver microsomes assessed as compound hydrolysis incubated for 30 mins by LC-MS/MS analysis; assay type: ADME, Microsome; conditions: read-out: Drug degradation
Procedure, shortened: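 Incubated 30 min with mouse or human liver microsomes. Stability reported as % metabolized.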

[2] = Half-life in dog at 5 mg/kg, po or 1 mg/kg, iv by LC/MS/MS analysis; assay type: ADME, organism-based, Canis lupus familiaris; conditions: in vivo
Procedure, shortened: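 Mice, rats and beagle dogs dosed; blood drawn at set times into EDTA, processed to plasma and assayed by LC/MS/MS. Parameters (clearance, Vdss, terminal half-life, Cmax, Tmax, oral bioavailability) derived by noncompartmental analysis.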

Mus musculus = experiment: Hypoglycemic activity in Balb/c mouse assessed as increase in insulin secretion at 0.03 to 3 mg/kg, po administered 60 mins prior to glucose challenge and measured at 3 to 7 mins by IPGTT; assay type: functional, organism-based; conditions: dose 0.03-3 mg/kg
[3] = target: Free fatty acid receptor 1 (Homo sapiens, UniProt O14842); experiment: Displacement of [3H]-(S)-2-(6-((2',6'-dimethyl-4'-(3-(methylsulfonyl)propoxy)biphenyl-3-yl)methoxy)-2,3-dihydrobenzofuran-3-yl)acetic acid from human recombinant full-length GPR40 expressed in human HEK293 cell membrane assessed as Koff rate measured after 2 hrs by radioligand competitive assay; assay type: cell membranes; conditions: filed as agonist
[4] = target: Voltage-gated inwardly rectifying potassium channel KCNH2 (Homo sapiens, UniProt Q12809); experiment: Inhibition of human ERG at 10 to 100 uM; conditions: dose 10-100 µM
[5] = Aqueous solubility of the compound at pH 7.4; assay type: physicochemical; conditions: buffer
[6] = Volume of distribution at steady state in rat at 3 mg/kg, po or 1 mg/kg, iv by LC/MS/MS analysis; assay type: ADME, organism-based; conditions: in vivo, read-out: Vdss
Procedure, shortened: (§1)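 Dosed to mice, rats or beagle dogs. Blood collected at selected time points with EDTA anticoagulant, processed to plasma and analysed by LC/MS/MS. Parameters obtained by noncompartmental analysis.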

[7] = Elimination half-life in mouse plasma at 3 mg/kg, po or 1 mg/kg, iv by LC/MS/MS analysis; assay type: ADME, organism-based; procedure, shortened: as §1
[8] = Clearance in dog plasma at 3 mg/kg, po or 1 mg/kg, iv by LC/MS/MS analysis; assay type: ADME, organism-based, Canis lupus familiaris
Procedure, shortened: (§2)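 Mice, rats and beagle dogs were dosed. Blood was collected into EDTA at set time points and processed to plasma for LC/MS/MS bioanalysis. Parameters were derived by noncompartmental analysis.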

[9] = Drug metabolism in dog plasma assessed as metabolite formation by LC-MS/MS analysis; assay type: ADME, cell-free, Canis lupus familiaris
[10] = Volume of distribution at steady state in mouse at 3 mg/kg, po or 1 mg/kg, iv by LC/MS/MS analysis; assay type: ADME, organism-based; conditions: in vivo, read-out: Vdss; procedure, shortened: as §1
[11] = Clearance in mouse plasma at 3 mg/kg, po or 1 mg/kg, iv by LC/MS/MS analysis; assay type: ADME, organism-based; procedure, shortened: as §2
[12] = Elimination half-life in rat plasma at 3 mg/kg, po or 1 mg/kg, iv by LC/MS/MS analysis; assay type: ADME, organism-based; conditions: read-out: beta t1/2 (converted); procedure, shortened: as §1
[13] = Clearance in human hepatocytes by LC-MS/MS analysis; assay type: ADME, cell-based, Hepatocyte
[14] = Drug metabolism in mouse hepatocytes assessed as oxidation by LC-MS/MS analysis; assay type: ADME, cell-based, Hepatocyte
[15] = Tmax in rat at 3 mg/kg, po or 1 mg/kg, iv by LC/MS/MS analysis; assay type: ADME, organism-based; conditions: in vivo; procedure, shortened: as §1
[16] = Half-life in dog at 3 mg/kg, po or 1 mg/kg, iv by LC/MS/MS analysis; assay type: ADME, organism-based, Canis lupus familiaris; conditions: in vivo; procedure, shortened: as §1
[17] = Cmax in rat plasma at 3 mg/kg, po or 1 mg/kg, iv by LC/MS/MS analysis; assay type: ADME, organism-based; design: dose 3 mg/kg; procedure, shortened: as §2
[18] = Clearance in rat plasma at 3 mg/kg, po or 1 mg/kg, iv by LC/MS/MS analysis; assay type: ADME, organism-based; procedure, shortened: as §2
[19] = Drug metabolism in human hepatocytes assessed as taurine metabolite formation by LC-MS/MS analysis; assay type: ADME, cell-based, Hepatocyte
[20] = Cmax in dog plasma at 3 mg/kg, po or 1 mg/kg, iv by LC/MS/MS analysis; assay type: ADME, organism-based, Canis lupus familiaris; design: dose 3 mg/kg; procedure, shortened: as §2
[21] = Half-life in rat at 3 mg/kg, po or 1 mg/kg, iv by LC/MS/MS analysis; assay type: ADME, organism-based; conditions: in vivo; procedure, shortened: as §1
[22] = Drug metabolism in dog feces assessed as metabolite formation by LC-MS/MS analysis; assay type: ADME, tissue-based, Canis lupus familiaris
[23] = Volume of distribution at steady state in dog at 3 mg/kg, po or 1 mg/kg, iv by LC/MS/MS analysis; assay type: ADME, organism-based, Canis lupus familiaris; conditions: in vivo, read-out: Vdss; procedure, shortened: as §1
[24] = Drug metabolism in human hepatocytes assessed as N-dealkylation by LC-MS/MS analysis; assay type: ADME, cell-based, Hepatocyte
[25] = Cmax in mouse plasma at 3 mg/kg, po or 1 mg/kg, iv by LC/MS/MS analysis; assay type: ADME, organism-based; design: dose 3 mg/kg; procedure, shortened: as §2
[26] = Drug metabolism in dog hepatocytes assessed as N-dealkylation by LC-MS/MS analysis; assay type: ADME, cell-based, Canis lupus familiaris, Hepatocyte
[27] = Elimination half-life in dog plasma at 3 mg/kg, po or 1 mg/kg, iv by LC/MS/MS analysis; assay type: ADME, organism-based, Canis lupus familiaris; procedure, shortened: as §1
[28] = Drug metabolism in dog hepatocytes assessed as taurine metabolite formation by LC-MS/MS analysis; assay type: ADME, cell-based, Canis lupus familiaris, Hepatocyte
[29] = Tmax in dog at 3 mg/kg, po or 1 mg/kg, iv by LC/MS/MS analysis; assay type: ADME, organism-based, Canis lupus familiaris; conditions: in vivo; procedure, shortened: as §1
[30] = Tmax in mouse at 3 mg/kg, po or 1 mg/kg, iv by LC/MS/MS analysis; assay type: ADME, organism-based; conditions: in vivo; procedure, shortened: as §1
[31] = Oral bioavailability in rat at 3 mg/kg by LC/MS/MS analysis; assay type: ADME, organism-based; conditions: in vivo; procedure, shortened: as §1
[32] = Oral bioavailability in mouse at 3 mg/kg by LC/MS/MS analysis; assay type: ADME, organism-based; conditions: in vivo; procedure, shortened: as §1
[33] = Half-life in mouse at 3 mg/kg, po or 1 mg/kg, iv by LC/MS/MS analysis; assay type: ADME, organism-based; conditions: in vivo; procedure, shortened: as §1
[34] = Drug metabolism in rat hepatocytes assessed as taurine metabolite formation by LC-MS/MS analysis; assay type: ADME, cell-based, Hepatocyte
[35] = Drug metabolism in human hepatocytes assessed as glucuronidation by LC-MS/MS analysis; assay type: ADME, cell-based, Hepatocyte
[36] = Oral bioavailability in dog at 3 mg/kg by LC/MS/MS analysis; assay type: ADME, organism-based, Canis lupus familiaris; conditions: in vivo; procedure, shortened: as §1
[37] = Drug metabolism in rat hepatocytes assessed as N-dealkylation by LC-MS/MS analysis; assay type: ADME, cell-based, Hepatocyte
[38] = Apparent clearance in type 2 diabetic mellitus human at 540 mg, po administered as single dose; assay type: ADME, organism-based; conditions: in vivo
Procedure, shortened: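 Type 2 diabetic subjects each received a single oral dose. Plasma drug levels were followed over time. Parameters were derived by noncompartmental analysis and reported as geometric means with CV%. CL/F is apparent total clearance and Vz/F is apparent terminal-phase volume.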

[39] = Drug metabolism in dog urine assessed as metabolite formation by LC-MS/MS analysis; assay type: ADME, tissue-based, Canis lupus familiaris
[40] = Drug distribution in C57BL/6 mouse skeletal muscle at 3 microg/kg, iv administered as single dose observed at 20 to 40 mins by LC-MS/MS analysis; assay type: ADME, organism-based, Skeletal muscle tissue; conditions: in vivo, 0.003 mg/kg, time 20-40 min, dose 3 µg/kg
Procedure, shortened: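 Tracer microdose study in fed male C57BL/6 mice: single 3 μg/kg IV dose in 25% HP-BCD. Mice were killed by cervical dislocation, and spleen, ascending colon, skeletal muscle and plasma were sampled at 20 and 40 min.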

Sequence of Voltage-gated inwardly rectifying potassium channel KCNH2 (Q12809 whole entry): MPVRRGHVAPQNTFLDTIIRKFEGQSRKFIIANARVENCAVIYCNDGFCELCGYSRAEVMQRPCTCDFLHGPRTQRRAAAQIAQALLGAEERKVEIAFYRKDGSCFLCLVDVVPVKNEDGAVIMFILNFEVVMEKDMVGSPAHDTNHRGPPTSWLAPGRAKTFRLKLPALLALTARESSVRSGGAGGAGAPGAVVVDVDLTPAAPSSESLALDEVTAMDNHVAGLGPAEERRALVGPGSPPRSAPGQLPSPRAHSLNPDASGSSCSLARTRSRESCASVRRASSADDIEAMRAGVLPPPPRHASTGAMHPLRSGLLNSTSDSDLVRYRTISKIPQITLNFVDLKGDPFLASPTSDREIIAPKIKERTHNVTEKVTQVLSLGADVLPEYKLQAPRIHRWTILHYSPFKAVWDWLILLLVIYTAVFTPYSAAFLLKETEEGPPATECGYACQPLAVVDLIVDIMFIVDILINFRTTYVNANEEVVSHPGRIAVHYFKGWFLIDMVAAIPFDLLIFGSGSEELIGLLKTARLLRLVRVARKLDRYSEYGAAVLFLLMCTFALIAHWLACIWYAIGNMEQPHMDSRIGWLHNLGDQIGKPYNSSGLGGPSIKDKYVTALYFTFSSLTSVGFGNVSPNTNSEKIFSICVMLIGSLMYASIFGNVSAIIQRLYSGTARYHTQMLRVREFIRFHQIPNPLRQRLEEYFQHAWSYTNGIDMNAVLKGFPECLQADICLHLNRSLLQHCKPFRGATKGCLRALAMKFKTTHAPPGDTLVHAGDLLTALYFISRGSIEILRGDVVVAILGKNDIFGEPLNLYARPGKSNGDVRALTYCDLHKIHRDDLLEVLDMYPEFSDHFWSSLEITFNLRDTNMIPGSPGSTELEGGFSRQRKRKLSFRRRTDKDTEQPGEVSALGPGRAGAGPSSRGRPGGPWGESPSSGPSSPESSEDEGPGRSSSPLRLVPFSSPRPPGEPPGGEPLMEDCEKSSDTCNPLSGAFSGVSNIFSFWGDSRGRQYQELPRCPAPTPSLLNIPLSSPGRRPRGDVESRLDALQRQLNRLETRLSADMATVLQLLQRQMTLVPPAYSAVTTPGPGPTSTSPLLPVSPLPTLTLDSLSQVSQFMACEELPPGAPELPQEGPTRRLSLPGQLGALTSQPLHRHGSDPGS
Sequence of Free fatty acid receptor 1 (O14842 whole entry): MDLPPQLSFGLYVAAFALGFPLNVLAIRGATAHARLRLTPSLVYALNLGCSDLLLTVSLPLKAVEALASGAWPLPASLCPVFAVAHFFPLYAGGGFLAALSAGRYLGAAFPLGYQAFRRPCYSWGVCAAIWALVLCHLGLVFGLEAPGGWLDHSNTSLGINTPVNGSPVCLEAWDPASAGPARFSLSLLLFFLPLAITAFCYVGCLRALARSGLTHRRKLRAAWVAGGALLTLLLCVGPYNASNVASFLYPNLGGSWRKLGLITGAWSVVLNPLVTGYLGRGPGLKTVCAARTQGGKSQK

Row | Compound | metabolised at 0.5 h [1] [%] | Activity (Mus musculus) | K [3] [min⁻¹] | inhibition (INH) [4] | solubility [5] [µM] | Vd [6] [L/kg] | half-life [7] [h] | clearance [8] [mL/min/kg] | Drug metabolism [9] | Vd [10] [L/kg] | clearance [11] [mL/min/kg] | half-life [12] [h] | CLH [13] [h⁻¹] | Tmax [15] [h] | half-life [16] [h] | Cmax [17] [ng/mL] | clearance [18] [mL/min/kg] | Drug metabolism [19] | Cmax [20] [ng/mL] | half-life [21] [h] | other results
1 | CC#C[C@@H](CC(=O)O)c1ccc(OCc2ccc(CN3CCC4(C=Cc5ccccc54)CC3)cc2)cc1 [LY2881835] | 38 | Active | 0.00822 | Not Active | 61 (≈ 30 µg/mL) | – | – | – | – | – | – | – | – | – | – | – | – | – | – | – | half-life [2]: 5.05 h
2 | O=C(O)CCc1ccc(OCc2ccc(CN3CCC4(C=Cc5ccccc54)CC3)cc2)cc1F | – | – | 0.0866 | – | – | – | – | – | – | – | – | – | – | – | – | – | – | – | – | – | –
3 | CC#C[C@@H](CC(=O)O)c1ccc(OCc2ccc(CN3CCC4(CCc5ccccc54)CC3)s2)cc1 | 44 | Active | – | Not Active | 89 (≈ 44.5 µg/mL) | 0.8 | 1.7 | 2.2 | Metabolite_Notdetected | 1.6 | 9.3 | 2 | 0.23 | 0.5 | 3.8 | 829 | 20 | Metabolite_Detected | 1100 | 1.6 | Drug metabolism [14]: Metabolite_Detected; Drug metabolism [22]: Metabolite_Notdetected; Vd [23]: 0.2 L/kg; Drug metabolism [24]: Metabolite_Detected; Cmax [25]: 184 ng/mL; Drug metabolism [26]: Metabolite_Detected; half-life [27]: 3.8 h; Drug metabolism [28]: Metabolite_Detected; Tmax [29]: 2 h; Tmax [30]: 2 h; bioavailability [31]: 46%; bioavailability [32]: 21%; half-life [33]: 1.7 h; Drug metabolism [34]: Metabolite_Detected; Drug metabolism [35]: Metabolite_Detected; bioavailability [36]: 17%; Drug metabolism [37]: Metabolite_Detected
4 | CC#C[C@@H](CC(=O)O)c1ccc(OCc2ccc(CN3CCCc4cccc(OC)c43)s2)cc1 | 24 | Active | – | Not Active | > 100 | 1.2 | 4.2 | 4.6 | Metabolite_Detected | 3.9 | 15.4 | 5.6 | 0.17 | 0.6 | 4.4 | 4140 | 3.8 | – | 2290 | 5.6 | Drug metabolism [22]: Metabolite_Notdetected; Vd [23]: 1 L/kg; Cmax [25]: 552 ng/mL; half-life [27]: 4.4 h; CL/F [38]: 217 mL/min; Drug metabolism [39]: Metabolite_Notdetected; Tmax [29]: 0.5 h; Tmax [30]: 1 h; bioavailability [31]: 95%; bioavailability [32]: 62%; half-life [33]: 4.2 h; bioavailability [36]: 55%
5 | CC#C[C@@H](CC(=O)O)c1ccc(OCc2ccc(CN3CCC4(C=Cc5ccccc54)CC3)s2)cc1 | – | – | – | – | – | – | – | – | – | – | – | – | – | – | – | – | – | Metabolite_Detected | – | – | Drug metabolism [24]: Metabolite_Detected; Drug metabolism [26]: Metabolite_Detected; Drug uptake [40]: Active; Drug metabolism [28]: Metabolite_Detected; Drug metabolism [34]: Metabolite_Detected; Drug metabolism [35]: Metabolite_Detected; Drug metabolism [37]: Metabolite_Detected
